# Test results as given in paper PMC7670640 (Pharmacology Research & Perspectives, 2020).
# Legend:
# Assay type in all cases: in vivo, human
# [1] = Relative bioavailability study: safety and tolerability
# [2] = Single ascending dose part
# Summary of the method: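 Healthy men in an interlocking two-cohort, four-period crossover. Each period was randomized 3:1 (6 active, 2 placebo); each participant received three ascending single oral doses and one placebo, each after a moderate-fat meal (~600 calories, ~30% fat). Two sentinel participants per period were dosed first, with a 24-h safety review before the rest. Monitoring covered AEs, vitals, ECGs, labs, physical exams, and GI/hepatobiliary abnormalities. AEs were MedDRA-coded and summarized descriptively.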
# [3] = Single ascending dose part; conditions: for AUC / Cmax / Tmax / half-life: human, plasma, oral
# Summary of the method: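 Healthy men received a single oral dose of test compound after a moderate-fat meal (~600 calories, ~30% from fat). Plasma was taken from ~2 mL whole blood and assayed by HPLC-MS/MS. Cmax, tmax, AUC0-∞, AUC0-24 and terminal half-life came from standard noncompartmental analysis. Dose proportionality was assessed with a power model and ANOVA.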
# [4] = Part 1, across all drug doses in the 20 participants
compound,measurement,setting,value
C=C(C)[C@@H]1CC[C@]2(NCCN3CCS(=O)(=O)CC3)CC[C@]3(C)[C@H](CC[C@@H]4[C@@]5(C)CC=C(C6=CC[C@@](CF)(C(=O)O)CC6)C(C)(C)[C@@H]5CC[C@]43C)[C@@H]12 [GSK3640254],"changes in laboratory values, vital signs, or ECG parameters",[1]; in vivo,"No clinically significant changes in laboratory values, vital signs, or ECG parameters"
same,participants reporting at least one AE,"[1]; of the 14 total participants, all mild",50%
same,"most common AEs: contact dermatitis, number of events",[2]; [4],five
same,"most common AEs: diarrhea, number of events",[2]; [4],four
same,"most common AEs: dizziness, number of events",[2]; [4],four
same,"most common AEs: headache, number of events",[2]; [4],eight
same,"most common AEs: nasopharyngitis, number of events",[2]; [4],three
same,participants reporting GI AEs,"[2]; Part 1, eleven GI AEs in six participants",30%
same,"adverse drug reactions, number",[2]; across both parts of the study (total includes placebo periods per Table 3),12
same,trends in laboratory values or vital sign parameters,[2]; across doses in either part of the study,no clinically significant trends in laboratory values or vital sign parameters
same,deaths or serious AEs,[2]; single and multiple ascending doses,no deaths or serious AEs were reported
same,Adverse event: Any event,[2]; single dose 1 mg (N = 6),3 (50) n (%)
same,Adverse event: Contact dermatitis,[2]; single dose 1 mg (N = 6),1 (17) n (%)
same,Adverse event: Cough,[2]; single dose 1 mg (N = 6),0 n (%)
same,Adverse event: Diarrhea,[2]; single dose 1 mg (N = 6),0 n (%)
same,Adverse event: Dizziness,[2]; single dose 1 mg (N = 6),1 (17) n (%)
same,Adverse event: Gastrointestinal disorders,[2]; single dose 1 mg (N = 6),1 (17) n (%)
same,Adverse event: Headache,[2]; single dose 1 mg (N = 6),1 (17) n (%)
same,Adverse event: Increased transaminases,[2]; single dose 1 mg (N = 6),0 n (%)
same,Adverse event: Nasal obstruction,[2]; single dose 1 mg (N = 6),0 n (%)
same,Adverse event: Nasopharyngitis,[2]; single dose 1 mg (N = 6),0 n (%)
same,Adverse event: Nightmare,[2]; single dose 1 mg (N = 6),0 n (%)
same,Adverse event: Viral infection,[2]; single dose 1 mg (N = 6),0 n (%)
same,Adverse event: Vomiting,[2]; single dose 1 mg (N = 6),0 n (%)
same,Adverse event: Any event,[2]; single dose 3 mg (N = 6),2 (33) n (%)
same,Adverse event: Contact dermatitis,[2]; single dose 3 mg (N = 6),1 (17) n (%)
same,Adverse event: Cough,[2]; single dose 3 mg (N = 6),0 n (%)
same,Adverse event: Diarrhea,[2]; single dose 3 mg (N = 6),0 n (%)
same,Adverse event: Dizziness,[2]; single dose 3 mg (N = 6),1 (17) n (%)
same,Adverse event: Gastrointestinal disorders,[2]; single dose 3 mg (N = 6),0 n (%)
same,Adverse event: Headache,[2]; single dose 3 mg (N = 6),0 n (%)
same,Adverse event: Increased transaminases,[2]; single dose 3 mg (N = 6),0 n (%)
same,Adverse event: Nasal obstruction,[2]; single dose 3 mg (N = 6),0 n (%)
same,Adverse event: Nasopharyngitis,[2]; single dose 3 mg (N = 6),0 n (%)
same,Adverse event: Nightmare,[2]; single dose 3 mg (N = 6),1 (17) n (%)
same,Adverse event: Viral infection,[2]; single dose 3 mg (N = 6),0 n (%)
same,Adverse event: Vomiting,[2]; single dose 3 mg (N = 6),0 n (%)
same,Adverse event: Any event,[2]; single dose 10 mg (N = 6),4 (67) n (%)
same,Adverse event: Contact dermatitis,[2]; single dose 10 mg (N = 6),1 (17) n (%)
same,Adverse event: Cough,[2]; single dose 10 mg (N = 6),1 (17) n (%)
same,Adverse event: Diarrhea,[2]; single dose 10 mg (N = 6),1 (17) n (%)
same,Adverse event: Dizziness,[2]; single dose 10 mg (N = 6),1 (17) n (%)
same,Adverse event: Gastrointestinal disorders,[2]; single dose 10 mg (N = 6),1 (17) n (%)
same,Adverse event: Headache,[2]; single dose 10 mg (N = 6),1 (17) n (%)
same,Adverse event: Increased transaminases,[2]; single dose 10 mg (N = 6),0 n (%)
same,Adverse event: Nasal obstruction,[2]; single dose 10 mg (N = 6),1 (17) n (%)
same,Adverse event: Nasopharyngitis,[2]; single dose 10 mg (N = 6),1 (17) n (%)
same,Adverse event: Nightmare,[2]; single dose 10 mg (N = 6),0 n (%)
same,Adverse event: Viral infection,[2]; single dose 10 mg (N = 6),1 (17) n (%)
same,Adverse event: Vomiting,[2]; single dose 10 mg (N = 6),0 n (%)
same,Adverse event: Any event,[2]; single dose 30 mg (N = 6),3 (50) n (%)
same,Adverse event: Contact dermatitis,[2]; single dose 30 mg (N = 6),0 n (%)
same,Adverse event: Cough,[2]; single dose 30 mg (N = 6),0 n (%)
same,Adverse event: Diarrhea,[2]; single dose 30 mg (N = 6),1 (17) n (%)
same,Adverse event: Dizziness,[2]; single dose 30 mg (N = 6),0 n (%)
same,Adverse event: Gastrointestinal disorders,[2]; single dose 30 mg (N = 6),1 (17) n (%)
same,Adverse event: Headache,[2]; single dose 30 mg (N = 6),1 (17) n (%)
same,Adverse event: Increased transaminases,[2]; single dose 30 mg (N = 6),0 n (%)
same,Adverse event: Nasal obstruction,[2]; single dose 30 mg (N = 6),0 n (%)
same,Adverse event: Nasopharyngitis,[2]; single dose 30 mg (N = 6),0 n (%)
same,Adverse event: Nightmare,[2]; single dose 30 mg (N = 6),0 n (%)
same,Adverse event: Viral infection,[2]; single dose 30 mg (N = 6),0 n (%)
same,Adverse event: Vomiting,[2]; single dose 30 mg (N = 6),0 n (%)
same,Adverse event: Any event,[2]; single dose 100 mg (N = 6),3 (50) n (%)
same,Adverse event: Contact dermatitis,[2]; single dose 100 mg (N = 6),0 n (%)
same,Adverse event: Cough,[2]; single dose 100 mg (N = 6),1 (17) n (%)
same,Adverse event: Diarrhea,[2]; single dose 100 mg (N = 6),2 (33) n (%)
same,Adverse event: Dizziness,[2]; single dose 100 mg (N = 6),0 n (%)
same,Adverse event: Gastrointestinal disorders,[2]; single dose 100 mg (N = 6),2 (33) n (%)
same,Adverse event: Headache,[2]; single dose 100 mg (N = 6),2 (33) n (%)
same,Adverse event: Increased transaminases,[2]; single dose 100 mg (N = 6),0 n (%)
same,Adverse event: Nasal obstruction,[2]; single dose 100 mg (N = 6),0 n (%)
same,Adverse event: Nasopharyngitis,[2]; single dose 100 mg (N = 6),1 (17) n (%)
same,Adverse event: Nightmare,[2]; single dose 100 mg (N = 6),0 n (%)
same,Adverse event: Viral infection,[2]; single dose 100 mg (N = 6),1 (17) n (%)
same,Adverse event: Vomiting,[2]; single dose 100 mg (N = 6),2 (33) n (%)
same,Adverse event: Any event,[2]; single dose 200 mg (N = 6),4 (67) n (%)
same,Adverse event: Contact dermatitis,[2]; single dose 200 mg (N = 6),1 (17) n (%)
same,Adverse event: Cough,[2]; single dose 200 mg (N = 6),0 n (%)
same,Adverse event: Diarrhea,[2]; single dose 200 mg (N = 6),0 n (%)
same,Adverse event: Dizziness,[2]; single dose 200 mg (N = 6),0 n (%)
same,Adverse event: Gastrointestinal disorders,[2]; single dose 200 mg (N = 6),0 n (%)
same,Adverse event: Headache,[2]; single dose 200 mg (N = 6),1 (17) n (%)
same,Adverse event: Increased transaminases,[2]; single dose 200 mg (N = 6),1 (17) n (%)
same,Adverse event: Nasal obstruction,[2]; single dose 200 mg (N = 6),0 n (%)
same,Adverse event: Nasopharyngitis,[2]; single dose 200 mg (N = 6),0 n (%)
same,Adverse event: Nightmare,[2]; single dose 200 mg (N = 6),0 n (%)
same,Adverse event: Viral infection,[2]; single dose 200 mg (N = 6),0 n (%)
same,Adverse event: Vomiting,[2]; single dose 200 mg (N = 6),0 n (%)
same,Adverse event: Any event,[2]; single dose 400 mg (N = 6),4 (67) n (%)
same,Adverse event: Contact dermatitis,[2]; single dose 400 mg (N = 6),1 (17) n (%)
same,Adverse event: Cough,[2]; single dose 400 mg (N = 6),0 n (%)
same,Adverse event: Diarrhea,[2]; single dose 400 mg (N = 6),0 n (%)
same,Adverse event: Dizziness,[2]; single dose 400 mg (N = 6),0 n (%)
same,Adverse event: Gastrointestinal disorders,[2]; single dose 400 mg (N = 6),1 (17) n (%)
same,Adverse event: Headache,[2]; single dose 400 mg (N = 6),2 (33) n (%)
same,Adverse event: Increased transaminases,[2]; single dose 400 mg (N = 6),0 n (%)
same,Adverse event: Nasal obstruction,[2]; single dose 400 mg (N = 6),0 n (%)
same,Adverse event: Nasopharyngitis,[2]; single dose 400 mg (N = 6),1 (17) n (%)
same,Adverse event: Nightmare,[2]; single dose 400 mg (N = 6),0 n (%)
same,Adverse event: Viral infection,[2]; single dose 400 mg (N = 6),0 n (%)
same,Adverse event: Vomiting,[2]; single dose 400 mg (N = 6),0 n (%)
same,Adverse event: Any event,[2]; single dose 700 mg (N = 6),1 (17) n (%)
same,Adverse event: Contact dermatitis,[2]; single dose 700 mg (N = 6),0 n (%)
same,Adverse event: Cough,[2]; single dose 700 mg (N = 6),0 n (%)
same,Adverse event: Diarrhea,[2]; single dose 700 mg (N = 6),0 n (%)
same,Adverse event: Dizziness,[2]; single dose 700 mg (N = 6),1 (17) n (%)
same,Adverse event: Gastrointestinal disorders,[2]; single dose 700 mg (N = 6),0 n (%)
same,Adverse event: Headache,[2]; single dose 700 mg (N = 6),0 n (%)
same,Adverse event: Increased transaminases,[2]; single dose 700 mg (N = 6),0 n (%)
same,Adverse event: Nasal obstruction,[2]; single dose 700 mg (N = 6),0 n (%)
same,Adverse event: Nasopharyngitis,[2]; single dose 700 mg (N = 6),0 n (%)
same,Adverse event: Nightmare,[2]; single dose 700 mg (N = 6),0 n (%)
same,Adverse event: Viral infection,[2]; single dose 700 mg (N = 6),0 n (%)
same,Adverse event: Vomiting,[2]; single dose 700 mg (N = 6),0 n (%)
same,dose‐proportionality of Cmax and AUC,[3]; 1‐ to 700‐mg single dose range,approximately dose‐proportional increase in exposure
same,AUC,[3]; 1 mg,57 ng·h/mL
same,Cmax,[3]; 1 mg,5 ng/mL
same,Tmax,"[3]; 1 mg, tmax, median (range), single dose 1 mg, N = 6",3.5 h
same,AUC,[3]; 3 mg,329 ng·h/mL
same,Cmax,[3]; 3 mg,14 ng/mL
same,half-life,"[3]; 3 mg, t1/2, geometric mean (%CVb), single dose 3 mg, N = 6",20.5 h
same,Tmax,"[3]; 3 mg, tmax, median (range), single dose 3 mg, N = 6",4.5 h
same,AUC,[3]; 10 mg,1230 ng·h/mL
same,Cmax,[3]; 10 mg,47 ng/mL
same,Tmax,"[3]; 10 mg, tmax, median (range), single dose 10 mg, N = 6",3.5 h
same,AUC,[3]; 30 mg,2990 ng·h/mL
same,Cmax,[3]; 30 mg,130 ng/mL
same,Tmax,"[3]; 30 mg, tmax, median (range), single dose 30 mg, N = 6",4 h
same,AUC,[3]; 100 mg,8540 ng·h/mL
same,Cmax,[3]; 100 mg,372 ng/mL
same,Tmax,"[3]; 100 mg, tmax, median (range), single dose 100 mg, N = 6",3.8 h
same,AUC,[3]; 200 mg,15000 ng·h/mL
same,Cmax,[3]; 200 mg,579 ng/mL
same,Tmax,"[3]; 200 mg, tmax, median (range), single dose 200 mg, N = 6",3 h
same,AUC,[3]; 400 mg,43000 ng·h/mL
same,Cmax,[3]; 400 mg,1880 ng/mL
same,Tmax,"[3]; 400 mg, tmax, median (range), single dose 400 mg, N = 6",3.3 h
same,AUC,[3]; 700 mg,39700 ng·h/mL
same,Cmax,[3]; 700 mg,1720 ng/mL
same,Tmax,"[3]; 700 mg, tmax, median (range), single dose 700 mg, N = 6",3.3 h
same,half-life,"[3]; estimated half‐life, single‐ and multiple‐dose administration after a moderate‐calorie and ‐fat breakfast",21.2 to 28.4 h
same,half-life,"[3]; half‐life, abstract summary of the FTIH study",~24 h
same,half-life,"[3]; mean half‐life, 10‐ to 700‐mg single doses",~24 h
same,Tmax,"[3]; median tmax, after administration, range across doses",3 to 4.5 h
same,change in exposure from 400 to 700 mg,[3]; single dose,no increase in exposure from 400 to 700 mg
same,time detectable in plasma,[3]; single dose 1 and 3 mg,up to 48 hours
same,time detectable in plasma,[3]; single dose 10‐700 mg,up to 96 hours
